# Measured values from ChEMBL document CHEMBL1177719 (J Med Chem, 2010).
# Calls of active or inactive are those of the source. The rule behind the calls is not given here.
# Experiments:
# Aromatase = molecular target: T1, Aromatase (Homo sapiens, UniProt P11511); details: read-out: INH
# T1 sequence (P11511 whole entry): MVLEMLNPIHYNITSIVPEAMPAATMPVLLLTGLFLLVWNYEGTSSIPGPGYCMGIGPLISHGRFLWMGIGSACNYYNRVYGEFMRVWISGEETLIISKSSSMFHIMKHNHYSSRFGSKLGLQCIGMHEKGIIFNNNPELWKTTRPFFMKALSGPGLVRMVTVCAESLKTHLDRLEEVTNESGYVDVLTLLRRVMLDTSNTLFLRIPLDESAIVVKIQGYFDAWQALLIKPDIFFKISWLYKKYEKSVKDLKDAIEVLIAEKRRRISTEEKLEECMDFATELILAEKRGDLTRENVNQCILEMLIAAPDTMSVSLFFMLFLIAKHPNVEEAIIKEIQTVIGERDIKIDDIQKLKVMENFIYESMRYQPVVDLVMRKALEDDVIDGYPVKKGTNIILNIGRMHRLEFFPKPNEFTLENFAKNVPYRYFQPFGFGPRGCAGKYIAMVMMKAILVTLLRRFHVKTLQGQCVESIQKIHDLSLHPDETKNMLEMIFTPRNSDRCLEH
# RAW264.7 = experiment: Inhibition of LPS-induced COX2 expression in mouse RAW264.7 cells at 34 uM treated 15 mins before LPS challenge measured after 18 hrs by immunoblotting; assay type: functional, cell-based
# In short: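 RAW 264.7 cells pretreated with samples 15 min, then LPS 1 μg/mL for 18 h. Lysates (30 μg protein) run on 8% SDS-PAGE, transferred to PVDF, probed with primary and HRP secondary antibodies, ECL detection. β-actin internal control; band density quantified relative to the LPS-only control; duplicate experiment.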
# HEK293 [1] = experiment: Cytotoxicity against human HEK293 cells at 34 uM; assay type: cell-based; details: hek293, 34 µM
# [2] = molecular target: T2, Nitric oxide synthase, inducible (Mus musculus) (UniProt P29477); experiment: Inhibition of iNOS-mediated nitric oxide production in mouse RAW 264.7 cells at 34 uM pretreated 30 mins measured after 20 hrs by Griess reaction method relative to control; assay type: cell-based
# T2 sequence (whole entry): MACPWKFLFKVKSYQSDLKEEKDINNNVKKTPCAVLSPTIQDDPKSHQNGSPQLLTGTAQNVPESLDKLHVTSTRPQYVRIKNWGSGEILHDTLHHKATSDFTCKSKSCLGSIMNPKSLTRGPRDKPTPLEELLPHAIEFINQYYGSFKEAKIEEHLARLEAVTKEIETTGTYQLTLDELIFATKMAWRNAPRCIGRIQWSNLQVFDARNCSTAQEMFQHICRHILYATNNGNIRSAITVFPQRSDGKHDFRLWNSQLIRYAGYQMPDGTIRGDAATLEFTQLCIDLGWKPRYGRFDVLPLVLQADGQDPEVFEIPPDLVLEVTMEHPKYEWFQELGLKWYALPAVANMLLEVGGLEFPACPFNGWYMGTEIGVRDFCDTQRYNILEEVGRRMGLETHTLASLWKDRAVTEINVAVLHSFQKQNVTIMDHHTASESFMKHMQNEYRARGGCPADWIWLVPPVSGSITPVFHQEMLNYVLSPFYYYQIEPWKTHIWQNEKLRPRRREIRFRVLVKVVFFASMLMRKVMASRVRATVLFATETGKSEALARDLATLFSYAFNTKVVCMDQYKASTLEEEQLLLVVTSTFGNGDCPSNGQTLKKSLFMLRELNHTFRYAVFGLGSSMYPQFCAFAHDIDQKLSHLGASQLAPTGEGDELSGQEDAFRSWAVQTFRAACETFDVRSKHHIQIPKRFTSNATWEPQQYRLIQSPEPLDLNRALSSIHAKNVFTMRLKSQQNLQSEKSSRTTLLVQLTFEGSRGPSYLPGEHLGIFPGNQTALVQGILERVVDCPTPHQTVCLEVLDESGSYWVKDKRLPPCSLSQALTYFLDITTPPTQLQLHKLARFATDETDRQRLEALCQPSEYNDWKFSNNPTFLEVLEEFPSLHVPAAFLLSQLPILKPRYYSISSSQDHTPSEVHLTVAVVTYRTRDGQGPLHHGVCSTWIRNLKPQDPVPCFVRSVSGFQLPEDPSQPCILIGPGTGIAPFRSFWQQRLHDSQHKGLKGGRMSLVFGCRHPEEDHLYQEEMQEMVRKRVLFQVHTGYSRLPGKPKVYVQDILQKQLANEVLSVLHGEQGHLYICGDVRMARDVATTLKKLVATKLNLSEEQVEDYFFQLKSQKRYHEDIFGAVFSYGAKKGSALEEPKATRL
# In short: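 RAW 264.7 macrophages seeded at 1 × 10⁵ cells/well for 24 h. Compounds in phenol red-free DMEM added 30 min before LPS (1 μg/mL), then 20 h further incubation. Nitrite in medium measured by Griess reagent at 540 nm against a sodium nitrite standard curve; inhibition at 34 μM.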
# [3] = molecular target: T2, Nitric oxide synthase, inducible (Mus musculus); experiment: Inhibition of iNOS-mediated nitric oxide production in LPS-stimulated mouse RAW 264.7 cells at 34 uM pretreated 30 mins before LPS challenge measured after 20 hrs by Griess reaction method relative to control; assay type: cell-based
# KB = experiment: Cytotoxicity against human KB cells assessed as cell survival at 20 ug/ml after 72 hrs by sulforhodamine B method; assay type: functional; details: read-out: Activity
# In short: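 Sulforhodamine B assay. KB or MCF7 cells plated with samples and held 72 h at 37 °C, 5% CO₂. Fixed 1 h in 10% trichloroacetic acid, stained with 0.4% SRB in 1% acetic acid, dye taken up in 10 mM Tris.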
# [4] = Antioxidant activity assessed as nitric oxide scavenging activity at 60 uM; assay type: functional
# In short: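 Compounds diluted tenfold in PBS and incubated with sodium nitroprusside (final compound 60 μM, SNP 5 mM) for 3 h at room temperature. Nitrite measured by Griess reagent, absorbance 540 nm. % inhibition given as average of triplicates ± standard deviation.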
# HEK293 [5] = experiment: Inhibition of TNF-alpha-induced NF-kappaB activity expressed in HEK293 cells at 34 uM after 48 hrs by luciferase reporter gene assay relative to control; assay type: cell-based
# In short: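 Stably transfected 293 cells carrying an NFκB response element–luciferase reporter, exposed to TNFα plus compound for 48 h, then assayed for luciferase. Activity expressed as % of TNFα-treated control. IC₅₀ from five serial dilutions, mean of two experiments.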
Structure (SMILES),inhibition at 34 µM (Aromatase),inhibition (RAW264.7),Activity (HEK293 [1]),Activity [2],inhibition [3],viability at 20 µg/mL (KB),Activity [4],inhibition (HEK293 [5])
O=S(=O)([O-])Oc1ccc(/C=C/c2cc(O)cc(O)c2)cc1.[K+],30.4%,inactive,Non-toxic,inactive,56.8%,108%,10.3%,64%
O=S(=O)([O-])Oc1ccc(/C=C/c2cc(OS(=O)(=O)[O-])cc(OS(=O)(=O)[O-])c2)cc1.[K+].[K+].[K+],28.5%,inactive,Non-toxic,inactive,24.8%,78.1%,1.6%,36.7%
O=S(=O)([O-])Oc1cc(/C=C/c2ccc(O)cc2)cc(OS(=O)(=O)[O-])c1.[K+].[K+],20.5%,inactive,Non-toxic,inactive,4.8%,84.2%,1.2%,42.5%
O=S(=O)([O-])Oc1cc(O)cc(/C=C/c2ccc(O)cc2)c1.[K+],28.2%,inactive,Non-toxic,inactive,41%,70.3%,24.7%,33%
